Data reported in PubChem BioAssay.
Results filed as inconclusive are left out.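 The calls were made as follows, unless noted: active = viability increase at or above a cutoff of the median across tested compounds plus 3 SD (cut at about 8.5% in these data, passing the limit was not always enough); inconclusive = some gains above the cutoff, reason not given; inactive = the rest.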

Columns and labels:
[1] = OD615 S. cerevisiae growth inhibition, permissive medium, pilot counter-assay, permissive growth control for S. cerevisiae lifespan shortening project (AID 705;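 active = growth inhibition above 25% in both replicates, a cutoff set 3 SD above the mean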); details: OD615, 24 h, at 10 µM, hits give high values
Outline: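 Test system: Saccharomyces cerevisiae strain carrying genetically modified DeaD replicative-lifespan system; buffer or medium: SC raffinose/galactose permissive medium; dosing: one dose 10 µM, DMSO 0.25% final; times: 24 h exposure, 30 °C; measured by: OD at 615 nm; read-out basis: growth inhibition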

[2] = Restrictive medium S. cerevisiae growth inhibition, OD615, pilot screen of yeast lifespan reduction project, restrictive growth control (AID 706;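 active = growth inhibition above a set limit, 3 SD over mean compound inhibition, in both replicates, cut at about 43% in these data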;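 also: modified DeaD lifespan yeast strain shifted to restrictive glucose medium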); details: OD615, 48 h, at 10 µM, hits give high values
Outline: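 material = engineered S. cerevisiae DeaD strain | buffer or medium = glucose-based CSMM-D restrictive medium | dosing = one concentration, 10 µM final, 0.25% DMSO | schedule = 4 h pre-growth plus 48 h compound exposure, 30 °C | detection = OD615 absorbance reading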

[3] = viability gain of MRP-1-high H69AR cells under doxorubicin, pilot screen, MRP-1 activator project, CellTiter-Glo, duplicate (AID 807); details: H69AR viability with doxorubicin, CellTiter-Glo luminescence; at 10 µM; hits give high values;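 also: compound pretreatment 18-22 h then 72 h combined with doxorubicin; 0% = doxorubicin alone and 100% = vehicle without doxorubicin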
[4] = growth suppression of beta-catenin knockout HCT116, pilot screen, human colon tumor cells (AID 823;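 active = cell viability at or below a set limit in both duplicate runs, the limit being the all-compound median minus 4 SD, cut at about 23% in these data, passing the limit was not always enough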;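 also: 0% = wells killed by 20 µM Hyamine and 100% = untreated DMSO cell wells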); details: CellTiter-Glo, 60 h, at 10 µM, hits give low values
[5] = growth suppression of PTEN-deleted HCT116, pilot screen, cell-based, HCT116 clonal line, CellTiter-Glo (AID 824;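 active = viability at or below 27.92% in each of two runs, the all-compound median minus 4 SD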;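 also: 0% = 20 µM Hyamine control and 100% = vehicle cell control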); details: 60 h, at 10 µM, hits give low values
[6] = inhibitors of the yeast RAM network, pilot screen, dse1pr::URA3 reporter, 5-FOA selection (AID 869;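 active = inhibition over a set limit, the all-compound mean plus 3 SD, in both replicate runs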;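 also: 0% = DMSO wells with no growth and 100% = 10 µM 1-NA-PP1 with full growth; RAM network block rescues cells from 5-FOA so hits raise OD615 growth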); details: S. cerevisiae dse1pr::URA3 5-FOA growth, OD615, 2 d; at 10 µM; hits give high values; strain carries analog-sensitive mutant Cbk1 kinase
[7] = RAM signaling pathway blockade in yeast – S. cerevisiae, Pdr1DBD-CYC8 efflux-inhibited sensitized strain, primary screen (AID 1298;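 active = RAM network inhibition above 8.4% in each of two replicates, 3 SD over the compound average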;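 also: 0% = DMSO untreated cells without growth and 100% = 10 µM 1-NA-PP1 full growth; higher means more yeast growth rescued from 5-FOA killing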); details: S. cerevisiae cbk1-as DSE1-URA3 strain, 5-FOA growth OD615, 2 d; at 50 µM; hits give high values

CC(C)(Oc1ccc(-c2ccco2)cc1)C(=O)O
inactive: growth inhibition [1] -0.405% | growth inhibition [2] 0.705% | viability increase [3] -0.38% | viability [4] 97.8% | viability [5] 96.8% | inhibition [6] 0.31% | RAM network inhibition [7] 1.07%

CCOc1ccc(-c2noc(CCC(=O)O)n2)cc1
inactive: growth inhibition [1] 6.08% | growth inhibition [2] -3.1% | viability increase [3] 0.28% | viability [4] 102% | viability [5] 95.1% | inhibition [6] 1.56% | RAM network inhibition [7] 0.42%

COc1ccc(-c2cn3c(C)c(C(=O)N4CCc5ccccc5C4)sc3n2)cc1
inactive: growth inhibition [1] 0.41% | growth inhibition [2] 6.71% | viability increase [3] -7.22% | viability [4] 87.6% | viability [5] 84.5% | inhibition [6] 3.01% | RAM network inhibition [7] 4.47%

CCn1c(=O)c2cc(C(=O)N3CCCC3)sc2c2ccccc21
inactive: growth inhibition [1] -4.95% | growth inhibition [2] 13% | viability increase [3] -1.55% | viability [4] 111% | viability [5] 96.8% | inhibition [6] 1.59% | RAM network inhibition [7] 2.1%

COc1ccc(OC)c(CCNC(=O)C2CCN(c3nnc(-n4cccc4)s3)CC2)c1
inactive: growth inhibition [1] -7.79% | growth inhibition [2] -20.5% | viability increase [3] -4.48% | viability [4] 85.2% | viability [5] 81.9% | inhibition [6] 4.26% | RAM network inhibition [7] 7.35%

O=C(Nc1ccccc1C(=O)N1CCOCC1)c1ccco1
inactive: growth inhibition [1] -6.66% | growth inhibition [2] -11.1% | viability increase [3] -0.74% | viability [4] 101% | viability [5] 105% | inhibition [6] 0.27% | RAM network inhibition [7] 2.67%

COc1ccccc1OCCNC(=O)c1ccc(S(=O)(=O)N(C)C)cc1
inactive: growth inhibition [1] -3.92% | growth inhibition [2] 3.39% | viability increase [3] -1.91% | viability [4] 100% | viability [5] 91.9% | inhibition [6] -0.715% | RAM network inhibition [7] 2.71%

COCCN1C(=O)c2oc3ccccc3c(=O)c2C1c1ccc(C(=O)OC)cc1 (stereo not drawn)
inactive: growth inhibition [1] -1.7% | growth inhibition [2] 5.81% | viability increase [3] -1.14% | viability [4] 94.3% | viability [5] 89.1% | inhibition [6] 0.775% | RAM network inhibition [7] 2.37%

Cn1c(NC(=O)c2ccccc2)cc(=O)n(C)c1=O
inactive: growth inhibition [1] -19% | growth inhibition [2] -9.99% | viability increase [3] -1.36% | viability [4] 100% | viability [5] 93.8% | inhibition [6] 1.12% | RAM network inhibition [7] 1.26%

CC(=O)NCCc1nc2ccccc2n1Cc1ccccc1
inactive: growth inhibition [1] 1.21% | growth inhibition [2] -2.44% | viability increase [3] -2% | viability [4] 106% | viability [5] 98.8% | inhibition [6] 1.33% | RAM network inhibition [7] 3.58%

O=C(Nc1ccc(Cl)cc1)C1CC2CCCC(C1)C2=O (stereo not drawn)
inactive: growth inhibition [1] -7.49% | growth inhibition [2] -3.51% | viability increase [3] 0.77% | viability [4] 97.2% | viability [5] 99.2% | inhibition [6] 0.77% | RAM network inhibition [7] 4.61%

Cc1cc(F)ccc1S(=O)(=O)Nc1c(C)n(C)n(-c2ccccc2)c1=O
inactive: growth inhibition [1] 1.71% | growth inhibition [2] 0.315% | viability increase [3] -1.59% | viability [4] 114% | viability [5] 93.7% | inhibition [6] 0.205% | RAM network inhibition [7] 2.26%

COc1ccccc1N(CC(=O)Nc1ccccc1C(=O)NC(C)C)S(C)(=O)=O
inactive: growth inhibition [1] -3.27% | growth inhibition [2] -16.6% | viability increase [3] -0.99% | viability [4] 86.6% | viability [5] 77% | inhibition [6] 1.95% | RAM network inhibition [7] -0.28%

CCOC(=O)C1C(=O)CC(C)(O)C(C(=O)OCC)C1/C=C/c1ccccc1 (stereo not drawn)
inactive: growth inhibition [1] -4.58% | growth inhibition [2] 2.66% | viability increase [3] -3.71% | viability [4] 94.4% | viability [5] 83.1% | inhibition [6] 0.605% | RAM network inhibition [7] 7.42%

COCCN(CCOC)Cc1c(C)[nH]c2c(C)c(C)ccc2c1=O
inactive: growth inhibition [1] -16.2% | growth inhibition [2] -9.49% | viability increase [3] -1.96% | viability [4] 96.8% | viability [5] 100% | inhibition [6] 2.54% | RAM network inhibition [7] 3.28%

O=C(c1ccc(CS(=O)(=O)c2ccc(Br)cc2)o1)N1CCOCC1
inactive: growth inhibition [1] -10.2% | growth inhibition [2] -12.6% | viability increase [3] -0.67% | viability [4] 104% | viability [5] 97.3% | inhibition [6] 2.23% | RAM network inhibition [7] 0.1%

Cn1c(=O)oc2cc(S(=O)(=O)NCCN3CCc4ccccc4C3)ccc21
inactive: growth inhibition [1] -14.3% | growth inhibition [2] -10.7% | viability increase [3] -3.63% | viability [4] 98.5% | viability [5] 89.9% | inhibition [6] 1.6% | RAM network inhibition [7] 0.61%

O=C1c2ccccc2C(Nc2ccc3c(c2)OCCO3)N1c1ccccn1 (stereo not drawn)
inactive: growth inhibition [1] -10.6% | growth inhibition [2] -13.5% | viability increase [3] -1.97% | viability [4] 81.5% | viability [5] 85.6% | inhibition [6] 1.86% | RAM network inhibition [7] 4.05%

Cc1ccc2c(c1)NC(=O)C(CC(=O)NCCCN1CCCCC1C)O2 (stereo not drawn)
inactive: growth inhibition [1] 6.71% | growth inhibition [2] 8.33% | viability increase [3] -1.72% | viability [4] 101% | viability [5] 101% | inhibition [6] -0.48% | RAM network inhibition [7] 1.25%

CCn1c(=NC(=O)CN2C(=O)CCC2=O)sc2c(OC)ccc(OC)c21
inactive: growth inhibition [1] -5.83% | growth inhibition [2] -14.7% | viability increase [3] -2.94% | viability [4] 87.4% | viability [5] 96% | inhibition [6] 2.75% | RAM network inhibition [7] 6.17%

CC(C)CCOC(=O)C1C2C=CC3(CN(Cc4cccs4)C(=O)C13)O2 (stereo not drawn)
inactive: growth inhibition [1] -9.53% | growth inhibition [2] 2.99% | viability increase [3] -0.61% | viability [4] 94.3% | viability [5] 91.2% | inhibition [6] 0.305% | RAM network inhibition [7] 2.76%

Cn1c(=O)oc2cc(S(=O)(=O)Nc3cccc(F)c3)ccc21
inactive: growth inhibition [1] -14.2% | growth inhibition [2] -2.1% | viability increase [3] -0.69% | viability [4] 94.3% | viability [5] 89.5% | inhibition [6] 2.04% | RAM network inhibition [7] 5.85%

O=c1cc(O)sc2ccccc12
inactive: growth inhibition [1] -4.72% | growth inhibition [2] -8.78% | viability increase [3] -2.09% | viability [4] 96.4% | viability [5] 94.4% | inhibition [6] 0.79% | RAM network inhibition [7] -0.87%

O=C(NCC(c1cccs1)N1CCOCC1)c1cc2ccccc2o1 (stereo not drawn)
inactive: growth inhibition [1] -2.08% | growth inhibition [2] -15.1% | viability increase [3] -1.69% | viability [4] 99.3% | viability [5] 100% | inhibition [6] 0.345% | RAM network inhibition [7] 0.26%
